CRFBP-R2 agonist: agonists of CRF-BP/CRF-R2 complex, primary screen, cell-based, HEK293, calcium dye fluorescence, uHTS. CRF-binding protein / CRF receptor 2 complex (human). calcium dye fluorescence (FLIPR); percent of saturating CRF peptide response. activation, % at 13.2 µM. 350,000 tested, 0.46% active. AID 588473, 2011;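 active = activation of at least 50%, plus an integration ratio under a set limit after plate pattern correction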
TAAR1 antagonist: human TAAR1 antagonists, primary screen, Fluo-8 calcium fluorescence, CHO RD-HGA16 cells | antagonist | inhibition, % at 3 µM | 360,000 tested, 1.5% active;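 active = inhibition above a per-plate cutoff, the mean inhibition of test compounds on that plate plus 3 SD, cut at about 49% in these data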
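Assay system: RD-HGA16 CHO cells with stable hTAAR1 and Gα16 / Reagent: EC80 β-phenethylamine stimulus / Doses: 3 µM, single point / Timing: dye loading 75 min at 37 °C, then 30 min room temperature / Measured by: Fluo-8 intracellular calcium dye fluorescence, real-time kinetic reads / Controls: vehicle wells and EC80 agonist wells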
ANO1 activ: TMEM16A chloride channel activators or potentiators, primary screen, cell-based, HTS; Anoctamin-1 (Mus musculus), Q8BHY3; HEK293 TMEM16A/YFP-H148Q/I152L, iodide quench fluorescence; hits give low values; B-score at 10 µM; 340,000 tested, 0.3% active; AID 623877, 2012;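 active = fluorescence-ratio B-score plate-corrected deviation score at least 3 library SD below zero, with starting fluorescence score within 5 deviations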;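 also: channel opened by trigger with iodide after compound preincubation; score built on the fluorescence ratio of max minus min over baseline; more negative score means more quench and so TMEM16A activation or potentiation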
CRFBP-R2 block: antagonists of CRF-BP/CRF-R2 complex, primary screen, cell-based, HEK293, calcium dye fluorescence, uHTS; CRF-induced calcium fluorescence; inhibition, % at 11.8 µM; 350,000 tested, 0.59% active;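 active = inhibition of the ligand-induced calcium signal above about 50% at the single tested concentration, limit read from the data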
TMEM16A inh: TMEM16A chloride channel inhibitors, primary screen, cell-based, HTS. Anoctamin-1 (Mus musculus), Q8BHY3. HEK293 TMEM16A/YFP iodide influx fluorescence, ionomycin. normalized B-score (activity score, 25-100; higher = stronger inhibition) at 10 µM. 310,000 tested, 1.2% active;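 active = ratio plate-corrected score three or more library SD toward inhibition, starting fluorescence score within five deviations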;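 also: score derived from kinetic fluorescence span divided by baseline fluorescence per well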
TAAR1 ag: human TAAR1 agonists, primary screen, Fluo-8 calcium fluorescence, CHO RD-HGA16 cells. vehicle wells 0%, saturating PEA agonist 100%. Trace amine-associated receptor 1 (Homo sapiens), Q96RJ0. activation, % at 3 µM. 360,000 tested, 0.99% active. AID 624467, 2012;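 active = activation above the mean activation of all test compounds in the run plus 3 SD, cut at about 38% in these data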
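Benchmarks: low control DMSO, high control PEA (EC100); System: CHO RD-HGA16 cells carrying human TAAR1 plus Gα16; Detection: Fluo-8 fluorescence, 5 s baseline then 140 s kinetic read; Schedule: 17-24 h plating, Fluo-8 75 min 37 °C, 30 min RT; Read-out basis: % activation from peak over basal fluorescence ratio, DMSO-to-PEA scaled.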
Of the large screens only hits and unclear results are named; the others gave an inactive call. An excerpt weighted towards active compounds, which were near 3.9% of everything screened.

CC(=O)c1ccc(N2CCN(C(=O)CCS(=O)(=O)c3ccc4c(c3)CCN4C(C)=O)CC2)cc1	CRFBP-R2 block 80.5
COc1ccc(Cl)cc1NC(=O)CN1C(=O)CCS(=O)(=O)c2ccccc21	none (no result: TMEM16A inh)
O=C(CN(Cc1cccs1)S(=O)(=O)c1ccc(S(=O)(=O)NC2CCCCC2)cc1)Nc1ccccc1	none
CNC(=O)Nc1ccc(S(N)(=O)=O)cc1	none
COC(=O)c1ccc(CSc2nc3c(cnn3-c3ccc(F)cc3)c(=O)[nH]2)o1	CRFBP-R2 block 51.5 (no result: TAAR1 antagonist, TAAR1 ag)
CCS(=O)(=O)N1CCC(NC(=O)C(Cc2cccc(OC)c2OC)NC(C)=O)CC1 (configuration not stated)	none (no result: TMEM16A inh)
CCOC(=O)c1ccc(CC2S/C(=C(\C#N)C(C)=O)NC2=O)cc1 (configuration not stated)	none
Cn1c2c(c(=O)n(C)c1=O)CN(Cc1ccccc1)CN2	none (no result: CRFBP-R2 agonist, ANO1 activ, CRFBP-R2 block, TMEM16A inh)
Cc1ccc(OCCCCN2CCc3ccccc3C2)cc1	TAAR1 ag 41
CN1CCN(c2nc(-c3ccccc3)nc(-c3ccccc3)c2C#N)CC1	none
CC(OC(=O)Cc1n[nH]c(=O)c2ccccc12)C(=O)N(C)c1ccccc1 (configuration not stated)	none (no result: ANO1 activ, TMEM16A inh)
O=C(COc1ccc(Cl)cc1)NNC(=O)c1ccc2c(=O)n3c(nc2c1)CCC3	none
O=C(CC(CC(=O)c1ccccc1)c1ccccc1)c1ccccc1	none
COc1ccc(OC)c(NC(=O)C(=O)NNC(=O)C23CC4CC(CC(C4)C2)C3)c1	CRFBP-R2 agonist 55, TAAR1 ag 54
O=C(Nc1nnc(S(=O)(=O)N2CCCC2)s1)c1ccccc1Cl	none
Cn1cc(C=O)c2ccccc21	none
CCOC(=O)c1c(C)[nH]c(C(=O)COC(=O)c2ccco2)c1C	none (no result: TMEM16A inh)
O=C(/C=C/c1ccc(Cl)c([N+](=O)[O-])c1)Nc1ccc(NC(=O)c2ccco2)cc1	none (no result: TMEM16A inh)
Cc1ccc(C(=O)Nc2nnc(-c3ccncc3)o2)cc1	none
O=C(CN1CCOCC1)NN=C1CCCCCCCCCCC1	none
S=C(NCc1ccc(Cl)c(Cl)c1)Nc1ccc2c(c1)OCO2	CRFBP-R2 block 69
CCn1nc(C)cc1C(=O)N1CCCC(CCC(=O)NCc2ccccc2F)C1 (configuration not stated)	none
NS(=O)(=O)c1ccc(-c2ccc(/C=C3\C(=O)Nc4ccccc43)o2)cc1	none (no result: CRFBP-R2 agonist, TAAR1 antagonist, ANO1 activ, CRFBP-R2 block, TAAR1 ag)
COc1ccc2cc(-c3cc(C(=O)OCC(=O)Nc4c(C)n(C)n(-c5ccccc5)c4=O)c4ccccc4n3)ccc2c1	TAAR1 antagonist 66 (no result: TMEM16A inh)
Cc1ccc(-c2nn(-c3ccccc3)cc2/C=C/C(=O)Nc2nccs2)cc1	TAAR1 ag 40
Cc1nn(-c2ccccc2)c(Cl)c1/C=N/Nc1nc2ccccc2[nH]1	ANO1 activ -7.34
CSc1nc(O)c(C(c2ccc(OC(C)C)cc2)c2c(O)nc(SC)[nH]c2=O)c(=O)[nH]1	none
O=C(NCc1ccco1)c1cccc2c1C(=O)c1ccc(/C=C/c3ccccc3)cc1S2(=O)=O	TAAR1 antagonist 51 (no result: TMEM16A inh)
CCCCCCCCCCOC(=O)Cn1c(COc2ccc(Cl)cc2)[n+](C)c2ccccc21	TAAR1 ag 47
Cc1cc(C)c(NC(=O)c2ccc(CNS(=O)(=O)c3cc(C(F)(F)F)ccc3Cl)cc2)c(C)c1	CRFBP-R2 block 59
CC12CC3CC(C)(C1)CC(Nc1nc(N4CCOCC4)nc4ccccc14)(C3)C2	none
COc1ccc(-c2ccc(C(=O)Nc3ccc(Cl)cc3)c3occc23)c(C)c1	none (no result: CRFBP-R2 agonist, ANO1 activ, CRFBP-R2 block, TMEM16A inh)
COC(=O)c1c(C)[nH]c(O)c1C=Nc1ccc(C(C)C)cc1	CRFBP-R2 agonist 126
CCCCC[C@H](C)N1C[C@@H](COCc2ccccc2)Oc2cc(N3CCC[C@H]3C(N)=O)ccc2S1(=O)=O	TAAR1 ag 38.9 (no result: CRFBP-R2 agonist, ANO1 activ, CRFBP-R2 block, TMEM16A inh)
CCCn1nc(C(=O)Nc2ccc(S(=O)(=O)Nc3nccs3)cc2)c2ccccc2c1=O	none
CCN1/C(=C/C(C)=C/c2sc3ccccc3[n+]2CC)Sc2ccccc21	none
Cc1ccc(S(=O)(=O)N2CCOCC2)cc1NC(=O)CNC1CCCC1	none
COc1ccc(C(CNC(=O)c2ccc(-c3nc4ccccc4s3)o2)N2CCCC2)cc1 (configuration not stated)	none (no result: TMEM16A inh)
N#C/C(=C\c1cccn1S(=O)(=O)c1ccccc1)S(=O)(=O)c1ccc(F)cc1	none (no result: CRFBP-R2 agonist, ANO1 activ, CRFBP-R2 block, TMEM16A inh)
Cc1ccc(C)c(Cn2c3ccccc3c3cnn(CC(=O)NCCCN4CCCCC4)c(=O)c32)c1	none
COC(=O)c1sc(NC(=S)NC(=O)c2cccc(Br)c2)nc1C	CRFBP-R2 agonist 60
Cc1cccc(NC(=O)Cn2nc(-c3ccco3)ccc2=O)c1C	none
COc1ccc2c([N+](=O)[O-])c(Cl)[nH]c2c1	none
CC1(C)CC(=O)C(C(c2ccncc2)C2C(=O)CC(C)(C)CC2=O)C(=O)C1	ANO1 activ -14
CC(=O)c1ccc(NC(=S)NC(=O)Cc2ccc(Cl)cc2)cc1	CRFBP-R2 agonist 75.5
O=C(CSc1nc2ccccc2o1)Nc1cc(C(F)(F)F)ccc1N1CCOCC1	none
C#CCOCCOCCOCCNc1nc(N2CCN(C(=O)CCCCCCCCCCNC(=O)Cn3cc(C[C@@H](C)O)nn3)CC2)nc(N2CCN(C(=O)CCCCCCCCCCNC(=O)[C@@H](CCC(=O)O)n3cc(CCCCCN)nn3)CC2)n1	none
CC(C)(C)C(=O)Nc1cc(NC(=O)C(C)(C)C)cc(C(=O)Nc2c[nH]c(=O)[nH]c2=O)c1	none
COC(=O)[C@]1(C)N[C@H](CN(C)C(=O)Nc2ccc(C(F)(F)F)cc2)[C@@H]2C(=O)N(C)C(=O)[C@@H]21	none (no result: ANO1 activ, TMEM16A inh)
C#CCOCCOCCOCCNc1nc(N2CCN(C(=O)CCCCCCCCCCNC(=O)[C@H](CO)n3cc(CCCSC)nn3)CC2)nc(N2CCN(C(=O)CCCCCCCCCCNC(=O)[C@H](CCCN=C(N)N)n3cc(C[C@@H](C)CC)nn3)CC2)n1	ANO1 activ -32, TMEM16A inh 25 (no result: TAAR1 antagonist, TAAR1 ag)
O=C(Nc1ccccc1)Nc1cccc(-c2nnco2)c1	TAAR1 ag 44
O=C(NC(Cc1ccccc1)c1nc2ccccc2[nH]1)c1ccc(Cl)c([N+](=O)[O-])c1 (configuration not stated)	CRFBP-R2 block 76
COc1cc(/C=C/C(=O)NC(=O)c2ccccc2O)ccc1O	none
CCCn1cnc2cc(NCc3ccc(Br)cc3)ccc21	none
Cn1cc(/C=C2\SC(=S)N(NC(=O)c3ccccc3Cl)C2=O)c2ccccc21	CRFBP-R2 agonist 70.3
CN(Cc1nc2ccccc2c(=O)[nH]1)C(=O)c1cc(-c2ccc(Br)cc2)nc2ccccc12	TAAR1 antagonist 50 (no result: TMEM16A inh)
O=C(/C=C/c1ccco1)Nc1cccc(NC(=O)/C=C/c2ccco2)n1	TAAR1 antagonist 54

Source: PubChem
